In brackets after ≈: the same amount, converted by molar mass.
Tests used:
Staphylococcus aureus [1] = experiment: Antibacterial activity against ciprofloxacin-resistant Staphylococcus aureus by agar microdilution method; assay type: functional
Procedure, shortened: (§1)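 MIC by agar microdilution following NCCLS standards; strains drawn from the PLIVA Research Institute culture collection. MIC reported in μg/mL.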

Haemophilus influenzae = experiment: Antibacterial activity against Haemophilus influenzae B0529 by agar microdilution method; assay type: functional
Procedure, shortened: (§2)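 Agar microdilution MIC per NCCLS standards against strains from the Pliva Research Institute culture collection; values in µg/mL. Panel included erythromycin-susceptible strains and strains with inducible or constitutive MLS resistance.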

Staphylococcus aureus [2] = experiment: Antibacterial activity against erythromycin-susceptible Staphylococcus aureus by agar microdilution method; assay type: functional; procedure, shortened: as §2
[3] = Inhibition of protein synthesis using Escherichia coli S30 extracts preincubated for 10 mins measured after 50 mins by luciferase reporter gene assay; assay type: functional
Streptococcus pyogenes [4] = experiment: Antibacterial activity against erythromycin-susceptible Streptococcus pyogenes by agar microdilution method; assay type: functional; procedure, shortened: as §1
Streptococcus pyogenes [5] = experiment: Antibacterial activity against constitutive MLS resistant Streptococcus pyogenes by agar microdilution method; assay type: functional; procedure, shortened: as §1
[6] = Inhibition of Escherichia coli DNA gyrase-mediated supercoiling of relaxed pBR322 DNA
Moraxella catarrhalis = experiment: Antibacterial activity against Moraxella catarrhalis by agar microdilution method; assay type: functional; procedure, shortened: as §2
Staphylococcus aureus [7] = experiment: Antibacterial activity against efflux mediated macrolide resistant Staphylococcus aureus by agar microdilution method; assay type: functional; procedure, shortened: as §1
Staphylococcus aureus [8] = experiment: Antibacterial activity against constitutive MLS resistant Staphylococcus aureus by agar microdilution method; assay type: functional; procedure, shortened: as §1
Streptococcus pneumoniae [9] = experiment: Antibacterial activity against erythromycin-susceptible Streptococcus pneumoniae by agar microdilution method; assay type: functional; procedure, shortened: as §1
[10] = Inhibition of Escherichia coli topoisomerase 4-mediated relaxation of supercoiled pBR322 DNA
Staphylococcus aureus [11] = experiment: Antibacterial activity against Staphylococcus aureus with inducible resistance to MLS by agar microdilution method; assay type: functional; procedure, shortened: as §1
Streptococcus pneumoniae [12] = experiment: Antibacterial activity against constitutive MLS resistant Streptococcus pneumoniae by agar microdilution method; assay type: functional; procedure, shortened: as §1
Streptococcus pyogenes [13] = experiment: Antibacterial activity against efflux mediated macrolide resistant Streptococcus pyogenes by agar microdilution method; assay type: functional; procedure, shortened: as §1
Streptococcus pneumoniae [14] = experiment: Antibacterial activity against efflux mediated macrolide resistant Streptococcus pneumoniae by agar microdilution method; assay type: functional; procedure, shortened: as §1
Streptococcus pyogenes [15] = experiment: Antibacterial activity against Streptococcus pyogenes with inducible resistance to MLS by agar microdilution method; assay type: functional; procedure, shortened: as §1

Structure (SMILES)	MIC (Staphylococcus aureus [1]) [µg/mL]	MIC (Haemophilus influenzae) [µg/mL]	MIC (Staphylococcus aureus [2]) [µg/mL]	IC50 [3] [µM]	MIC (Streptococcus pyogenes [4]) [µg/mL]	MIC (Streptococcus pyogenes [5]) [µg/mL]	IC50 [6] [µM]	MIC (Moraxella catarrhalis) [µg/mL]	MIC (Staphylococcus aureus [7]) [µg/mL]	MIC (Staphylococcus aureus [8]) [µg/mL]	MIC (Streptococcus pneumoniae [9]) [µg/mL]	IC50 [10] [µM]	MIC (Staphylococcus aureus [11]) [µg/mL]	MIC (Streptococcus pneumoniae [12]) [µg/mL]	MIC (Streptococcus pyogenes [13]) [µg/mL]	MIC (Streptococcus pneumoniae [14]) [µg/mL]	MIC (Streptococcus pyogenes [15]) [µg/mL]
CC[C@H]1OC(=O)[C@H](C)[C@@H](O[C@H]2C[C@@](C)(OC)[C@@H](OCCNCCOCCNc3cc4c(=O)c(C(=O)O)cn(C5CC5)c4cc3Cl)[C@H](C)O2)[C@H](C)[C@@H](O[C@@H]2O[C@H](C)C[C@H](N(C)C)[C@H]2O)[C@](C)(O)C[C@@H](C)CN(C)[C@H](C)[C@H]2OC(=O)O[C@@]21C	32 (≈ 27.4 µM)	0.5 (≈ 0.429 µM)	≤ 0.125	0.28	≤ 0.125	0.5 (≈ 0.429 µM)	70	≤ 0.125	0.25 (≈ 0.214 µM)	32 (≈ 27.4 µM)	≤ 0.125	60	0.25 (≈ 0.214 µM)	–	–	–	–
CC[C@H]1OC(=O)[C@H](C)[C@@H](O[C@H]2C[C@@](C)(OC)[C@@H](OCCNCCOCCNc3cc4c(=O)c(C(=O)O)cn(C5CC5)c4cc3Cl)[C@H](C)O2)[C@H](C)[C@@H](O[C@@H]2O[C@H](C)C[C@H](N(C)C)[C@H]2O)[C@](C)(O)C[C@@H](C)CN(C)[C@H](C)[C@@H](O)[C@]1(C)O	≥ 64	0.5 (≈ 0.438 µM)	≤ 0.125	0.35	≤ 0.125	1 (≈ 0.877 µM)	60	0.125 (≈ 0.11 µM)	0.5 (≈ 0.438 µM)	64 (≈ 56.1 µM)	≤ 0.125	50	0.25 (≈ 0.219 µM)	0.25 (≈ 0.219 µM)	0.125 (≈ 0.11 µM)	–	–
CC[C@H]1OC(=O)[C@H](C)[C@@H](O[C@H]2C[C@@](C)(OC)[C@@H](OCCCC(=O)NCCNc3cc4c(cc3F)c(=O)c(C(=O)O)cn4C3CC3)[C@H](C)O2)[C@H](C)[C@@H](O[C@@H]2O[C@H](C)C[C@H](N(C)C)[C@H]2O)[C@](C)(O)C[C@@H](C)CN(C)[C@H](C)[C@@H](O)[C@]1(C)O	≥ 64	8 (≈ 7.13 µM)	8 (≈ 7.13 µM)	–	1 (≈ 0.891 µM)	16 (≈ 14.3 µM)	–	2 (≈ 1.78 µM)	16 (≈ 14.3 µM)	64 (≈ 57 µM)	1 (≈ 0.891 µM)	–	8 (≈ 7.13 µM)	1 (≈ 0.891 µM)	16 (≈ 14.3 µM)	4 (≈ 3.56 µM)	1 (≈ 0.891 µM)
CC[C@H]1OC(=O)[C@H](C)[C@@H](O[C@H]2C[C@@](C)(OC)[C@@H](OCCCC(=O)NCCOCCNc3cc4c(cc3F)c(=O)c(C(=O)O)cn4C3CC3)[C@H](C)O2)[C@H](C)[C@@H](O[C@@H]2O[C@H](C)C[C@H](N(C)C)[C@H]2O)[C@](C)(O)C[C@@H](C)CN(C)[C@H](C)[C@@H](O)[C@]1(C)O	≥ 64	16 (≈ 13.7 µM)	16 (≈ 13.7 µM)	–	0.25 (≈ 0.214 µM)	4 (≈ 3.43 µM)	–	8 (≈ 6.86 µM)	32 (≈ 27.4 µM)	64 (≈ 54.9 µM)	0.5 (≈ 0.429 µM)	–	64 (≈ 54.9 µM)	8 (≈ 6.86 µM)	2 (≈ 1.71 µM)	0.25 (≈ 0.214 µM)	0.25 (≈ 0.214 µM)
CC[C@H]1OC(=O)[C@H](C)[C@@H](O[C@H]2C[C@@](C)(OC)[C@@H](OCCCC(=O)NCCOCCOCCNc3cc4c(=O)c(C(=O)O)cn(C5CC5)c4cc3Cl)[C@H](C)O2)[C@H](C)[C@@H](O[C@@H]2O[C@H](C)C[C@H](N(C)C)[C@H]2O)[C@](C)(O)C[C@@H](C)CN(C)[C@H](C)[C@@H](O)[C@]1(C)O	≥ 64	8 (≈ 6.52 µM)	16 (≈ 13 µM)	–	0.25 (≈ 0.204 µM)	4 (≈ 3.26 µM)	–	2 (≈ 1.63 µM)	8 (≈ 6.52 µM)	64 (≈ 52.2 µM)	≤ 0.125	–	64 (≈ 52.2 µM)	64 (≈ 52.2 µM)	1 (≈ 0.815 µM)	0.25 (≈ 0.204 µM)	0.5 (≈ 0.408 µM)
CC[C@H]1OC(=O)[C@H](C)[C@@H](O[C@H]2C[C@@](C)(OC)[C@@H](O)[C@H](C)O2)[C@H](C)[C@@H](O[C@@H]2O[C@H](C)C[C@H](N(C)C)[C@H]2O)[C@](C)(O)C[C@@H](C)CN(C)[C@H](C)[C@@H](O)[C@]1(C)O [AZITHROMYCIN]	≥ 64	1 (≈ 1.34 µM)	1 (≈ 1.34 µM)	–	≤ 0.125	> 64	–	0.25 (≈ 0.334 µM)	> 64	> 64	≤ 0.125	–	> 64	> 64	1 (≈ 1.34 µM)	4 (≈ 5.34 µM)	8 (≈ 10.7 µM)
O=C(O)c1cn(C2CC2)c2cc(N3CCNCC3)c(F)cc2c1=O [CIPROFLOXACIN]	≥ 64	≤ 0.125	–	> 50	2 (≈ 6.04 µM)	0.5 (≈ 1.51 µM)	0.8	0.125 (≈ 0.377 µM)	≤ 0.125	–	≤ 0.125	3	≤ 0.125	0.25 (≈ 0.754 µM)	≤ 0.125	0.25 (≈ 0.754 µM)	0.25 (≈ 0.754 µM)
CC[C@H]1OC(=O)[C@H](C)C(=O)[C@H](C)[C@@H](O[C@@H]2O[C@H](C)C[C@H](N(C)C)[C@H]2O)[C@](C)(OC)C[C@@H](C)C(=O)[C@H](C)[C@H]2N(CCCCn3cnc(-c4cccnc4)c3)C(=O)O[C@]12C [TELITHROMYCIN]	≥ 64	1 (≈ 1.23 µM)	≤ 0.125	0.23	≤ 0.125	4 (≈ 4.93 µM)	> 50	≤ 0.125	0.25 (≈ 0.308 µM)	> 64	≤ 0.125	> 50	0.5 (≈ 0.616 µM)	–	0.25 (≈ 0.308 µM)	0.5 (≈ 0.616 µM)	–

From ChEMBL document CHEMBL1944570, “Discovery of 4''-ether linked azithromycin-quinolone hybrid series: influence of the central linker on the antibacterial activity” (ACS Med Chem Lett, 2011)
